Assays:
[1] = Cytotoxicity against human DMS114 cells by SRB assay; assay type: functional; conditions: DMS-114
Summary of the method: (§1)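 Tested at the Japanese Foundation for Cancer Research panel of 39 human cancer cell lines. Five concentrations per compound, spanning 10^-10 to 10^-6 M or 10^-8 to 10^-4 M. Growth measured by sulforhodamine B colorimetry. GI50 is the concentration giving 50% growth inhibition relative to control.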

[2] = Cytotoxicity against human OVCAR5 cells by SRB assay; assay type: functional; conditions: OVCAR-5; summary of the method: as §1
OVCAR-3 = test: Cytotoxicity against human OVCAR3 cells by SRB assay; assay type: functional; summary of the method: as §1
[3] = Cytotoxicity against human OVCAR4 cells by SRB assay; assay type: functional; conditions: OVCAR-4; summary of the method: as §1
SNB-75 = test: Cytotoxicity against human SNB75 cells by SRB assay; assay type: functional; summary of the method: as §1
LOX IMVI = test: Cytotoxicity against human LOXIMVI cells by SRB assay; assay type: functional; summary of the method: as §1
HCC 2998 = test: Cytotoxicity against human HCC2998 cells by SRB assay; assay type: functional; summary of the method: as §1
A549 = test: Cytotoxicity against human A549 cells by SRB assay; assay type: functional; summary of the method: as §1
[4] = Cytotoxicity against human MKN1 cells by SRB assay; assay type: functional; conditions: MKN-1; summary of the method: as §1
St-4 = test: Cytotoxicity against human St-4 cells by SRB assay; assay type: functional; summary of the method: as §1
NCI-H23 = test: Cytotoxicity against human NCI-H23 cells by SRB assay; assay type: functional; summary of the method: as §1
[5] = Cytotoxicity against human MKN7 cells by SRB assay; assay type: functional; conditions: MKN-7; summary of the method: as §1
SF-295 = test: Cytotoxicity against human SF295 cells by SRB assay; assay type: functional; summary of the method: as §1
[6] = target: T1, Protein deacetylase HDAC6 (Mus musculus, UniProt Q9Z2V5); test: Inhibition of mouse HDAC6 expressed in human 293T cells using Ac-KGLGK(Ac)-MCA as substrate after 30 mins by fluorescence assay; assay type: cell-based
T1 sequence (Q9Z2V5 whole entry): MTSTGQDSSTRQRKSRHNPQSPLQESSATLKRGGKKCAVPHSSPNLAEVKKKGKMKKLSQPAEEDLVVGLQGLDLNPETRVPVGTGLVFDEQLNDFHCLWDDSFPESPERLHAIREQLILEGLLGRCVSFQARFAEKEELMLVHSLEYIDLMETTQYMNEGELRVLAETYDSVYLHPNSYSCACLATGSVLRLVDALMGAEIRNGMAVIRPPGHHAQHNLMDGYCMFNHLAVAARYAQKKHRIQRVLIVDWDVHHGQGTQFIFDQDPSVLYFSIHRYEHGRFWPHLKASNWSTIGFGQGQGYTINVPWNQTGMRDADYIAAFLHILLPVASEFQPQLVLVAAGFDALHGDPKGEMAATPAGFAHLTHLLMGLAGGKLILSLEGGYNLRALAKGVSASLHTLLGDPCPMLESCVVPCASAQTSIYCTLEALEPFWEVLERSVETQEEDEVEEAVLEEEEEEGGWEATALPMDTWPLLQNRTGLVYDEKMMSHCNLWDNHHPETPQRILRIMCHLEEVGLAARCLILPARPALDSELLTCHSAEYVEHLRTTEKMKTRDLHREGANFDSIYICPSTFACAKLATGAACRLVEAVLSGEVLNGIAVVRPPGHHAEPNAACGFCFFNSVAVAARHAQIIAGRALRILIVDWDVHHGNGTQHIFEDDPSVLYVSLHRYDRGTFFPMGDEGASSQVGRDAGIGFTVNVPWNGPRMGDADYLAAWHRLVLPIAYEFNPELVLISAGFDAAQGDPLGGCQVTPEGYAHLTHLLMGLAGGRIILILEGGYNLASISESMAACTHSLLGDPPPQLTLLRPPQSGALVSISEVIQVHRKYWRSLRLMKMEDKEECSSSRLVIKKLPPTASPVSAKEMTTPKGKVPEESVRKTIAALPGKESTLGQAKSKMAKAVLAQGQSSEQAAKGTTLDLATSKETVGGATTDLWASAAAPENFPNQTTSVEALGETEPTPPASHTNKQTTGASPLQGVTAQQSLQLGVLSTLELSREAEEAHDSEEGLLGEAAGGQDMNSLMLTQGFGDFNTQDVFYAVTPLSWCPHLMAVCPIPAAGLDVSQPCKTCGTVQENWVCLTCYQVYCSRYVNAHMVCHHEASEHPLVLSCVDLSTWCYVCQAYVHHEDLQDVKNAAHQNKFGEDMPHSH

HCT-15 = test: Cytotoxicity against human HCT15 cells by SRB assay; assay type: functional; summary of the method: as §1
OVCAR-8 = test: Cytotoxicity against human OVCAR8 cells by SRB assay; assay type: functional; summary of the method: as §1
HT-29 = test: Cytotoxicity against human HT-29 cells by SRB assay; assay type: functional; summary of the method: as §1
SF-268 = test: Cytotoxicity against human SF268 cells by SRB assay; assay type: functional; summary of the method: as §1
NCI-H522 = test: Cytotoxicity against human NCI-H522 cells by SRB assay; assay type: functional; summary of the method: as §1
MDA-MB-231 = test: Cytotoxicity against human MDA-MB-231 cells by SRB assay; assay type: functional; summary of the method: as §1
[7] = Selectivity index, ratio of IC50 for mouse HDAC6 to IC50 for human HDAC1
Summary of the method: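 Ratio of HDAC6 IC50 to HDAC1 IC50. Both enzymes were FLAG-immunopurified from transfected 293T cells: human HDAC1 and mouse HDAC6. Each was assayed on Ac-KGLGK(Ac)-MCA with 100 µM DTT at 37 °C for 30 min, developed with trypsin, and AMC read by fluorescence. IC50s are means of ≥3 curves.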

[8] = Cytotoxicity against human SNB78 cells by SRB assay; assay type: functional; conditions: SNB-78; summary of the method: as §1
DU-145 = test: Cytotoxicity against human DU145 cells by SRB assay; assay type: functional; summary of the method: as §1
[9] = Cytotoxicity against human HBC4 cells by SRB assay; assay type: functional; summary of the method: as §1
NCI-H226 = test: Cytotoxicity against human NCI-H226 cells by SRB assay; assay type: functional; summary of the method: as §1
ACHN = test: Cytotoxicity against human ACHN cells by SRB assay; assay type: functional; summary of the method: as §1
KM12 = test: Cytotoxicity against human KM12 cells by SRB assay; assay type: functional; summary of the method: as §1
SF-539 = test: Cytotoxicity against human SF539 cells by SRB assay; assay type: functional; summary of the method: as §1
MCF7 = test: Cytotoxicity against human MCF7 cells by SRB assay; assay type: functional; summary of the method: as §1
U-251 = test: Cytotoxicity against human U251 cells by SRB assay; assay type: functional; summary of the method: as §1
SK-OV-3 = test: Cytotoxicity against human SKOV3 cells by SRB assay; assay type: functional; summary of the method: as §1
[10] = Cytotoxicity against human MKN28 cells by SRB assay; assay type: functional; conditions: MKN-28; summary of the method: as §1
[11] = Cytotoxicity against human DMS273 cells by SRB assay; assay type: functional; conditions: DMS-273; summary of the method: as §1
[12] = Cytotoxicity against human MKN74 cells by SRB assay; assay type: functional; conditions: MKN-74; summary of the method: as §1
[13] = Cytotoxicity against human HBC5 cells by SRB assay; assay type: functional; summary of the method: as §1
PC-3 = test: Cytotoxicity against human PC3 cells by SRB assay; assay type: functional; summary of the method: as §1
NCI-H460 = test: Cytotoxicity against human NCI-H460 cells by SRB assay; assay type: functional; summary of the method: as §1
HCT-116 = test: Cytotoxicity against human HCT116 cells by SRB assay; assay type: functional; summary of the method: as §1
Histone deacetylase 1 [14] = target: T2, Histone deacetylase 1 (Homo sapiens, UniProt Q13547); test: Ratio of FK228 IC50 to compound IC50 for human HDAC1 expressed in human 293T cells; assay type: cell-based
T2 sequence (Q13547 whole entry): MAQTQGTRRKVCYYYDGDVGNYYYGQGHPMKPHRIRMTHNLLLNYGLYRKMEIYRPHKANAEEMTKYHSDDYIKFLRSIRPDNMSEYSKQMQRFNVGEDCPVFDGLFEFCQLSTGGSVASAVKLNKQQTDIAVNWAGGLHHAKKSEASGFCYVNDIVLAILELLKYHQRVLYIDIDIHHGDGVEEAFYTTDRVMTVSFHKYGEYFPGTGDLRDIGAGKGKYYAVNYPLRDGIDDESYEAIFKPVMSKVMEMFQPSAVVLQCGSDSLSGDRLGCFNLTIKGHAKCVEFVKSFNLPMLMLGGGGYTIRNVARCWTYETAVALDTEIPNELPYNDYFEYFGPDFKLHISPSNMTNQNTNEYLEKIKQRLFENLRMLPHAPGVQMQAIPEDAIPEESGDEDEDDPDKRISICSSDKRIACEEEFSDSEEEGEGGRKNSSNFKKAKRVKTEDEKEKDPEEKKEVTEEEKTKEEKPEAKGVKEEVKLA
Summary of the method: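 FLAG-tagged human HDAC1 was expressed transiently in 293T cells (pcDNA3-HDAC1), immunoprecipitated with anti-FLAG M2 and eluted with FLAG peptide. Enzyme was incubated with 2 mM stock Ac-KGLGK(Ac)-MCA in 20 mM Tris-HCl pH 8.0, 150 mM NaCl, 10% glycerol, 100 μM DTT, for 30 min at 37 °C. Trypsin then released AMC, read by fluorescence. IC50 is the mean of ≥3 dose-response curves; FK228 reference run alongside.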

Histone deacetylase 1 [15] = target: T2, Histone deacetylase 1; test: Inhibition of human HDAC1 expressed in human 293T cells using Ac-KGLGK(Ac)-MCA as substrate after 30 mins by fluorescence assay
[16] = Cytotoxicity against human BSY1 cells by SRB assay; assay type: functional; conditions: BSY-1; summary of the method: as §1
[17] = Cytotoxicity against human RXF631L cells by SRB assay; assay type: functional; conditions: RXF 631; summary of the method: as §1
[18] = Cytotoxicity against human MKN45 cells by SRB assay; assay type: functional; conditions: MKN-45; summary of the method: as §1

Structure (SMILES): CSCC[C@H]1NC(=O)C[C@H]2/C=C/CCSSC[C@@H](NC1=O)C(=O)N[C@H](C(C)C)[C@@H](O)CC(=O)O2
- GI50 [1]: 0.97 nM
- GI50 [2]: 1 nM
- GI50 (OVCAR-3): 2.2 nM
- GI50 [3]: 5.8 nM
- GI50 (SNB-75): 3.6 nM
- GI50 (LOX IMVI): 0.5 nM
- GI50 (HCC 2998): 0.67 nM
- GI50 (A549): 0.57 nM
- GI50 [4]: 0.67 nM
- GI50 (St-4): 8.1 nM
- GI50 (NCI-H23): 0.64 nM
- GI50 [5]: 4.1 nM
- GI50 (SF-295): 3 nM
- IC50 [6]: 1970 nM
- GI50 (HCT-15): 300 nM
- GI50 (OVCAR-8): 0.68 nM
- GI50 (HT-29): 0.65 nM
- GI50 (SF-268): 1.8 nM
- GI50 (NCI-H522): 0.2 nM
- GI50 (MDA-MB-231): 1.8 nM
- Ratio IC50 [7]: 1640
- GI50 [8]: 460 nM
- GI50 (DU-145): 0.82 nM
- GI50 [9]: 3 nM
- GI50 (NCI-H226): 0.47 nM
- GI50 (ACHN): 3.4 nM
- GI50 (KM12): 0.76 nM
- GI50 (SF-539): 0.72 nM
- GI50 (MCF7): 2 nM
- GI50 (U-251): 2.2 nM
- GI50 (SK-OV-3): 0.78 nM
- GI50 [10]: 8.5 nM
- GI50 [11]: 3 nM
- GI50 [12]: 1.8 nM
- GI50 [13]: 7.8 nM
- GI50 (PC-3): 4.4 nM
- GI50 (NCI-H460): 0.91 nM
- GI50 (HCT-116): 0.51 nM
- Ratio IC50 (Histone deacetylase 1 [14]): 3
- IC50 (Histone deacetylase 1 [15]): 1.2 nM
- GI50 [16]: 4 nM
- GI50 [17]: 1.3 nM
- GI50 [18]: 7.6 nM

Reference: ChEMBL document CHEMBL3124849, “Total synthesis of burkholdacs A and B and 5,6,20-tri-epi-burkholdac A: HDAC inhibition and antiproliferative activity” (Eur J Med Chem, 2014)
